The source made the active and inactive calls.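 How the source made its calls: active means compound that lowers Cav3.3 T-type calcium current at some tested dose and yields a usable dose response curve; inactive means the rest.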
Target: Voltage-dependent T-type calcium channel subunit alpha-1I (Homo sapiens) (UniProt Q9P0X4)
Assay: Cav3.3 T-type channel current inhibition, dose response, selectivity assay for Cav3.2 inhibitor project, automated patch clamp, HEK293 cells (AID 504425)
Details: HEK293 Cav3.3, automated patch clamp current; for current change, negative = inhibition: at 30 µM (top of the series)
Summary of the method: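 Assay system: Cav3.3-expressing stable HEK293 cell line | Probe or stimulus: Voltage step, -100 mV to -30 mV, 1 s | Timing: 3 min compound exposure between pre- and post-compound recordings | Technique: Automated perforated patch clamp current recording | Read-out basis: % current change relative to pre-compound current in each well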

Chain of Voltage-dependent T-type calcium channel subunit alpha-1I (Homo sapiens) (Q9P0X4 whole entry, looked up): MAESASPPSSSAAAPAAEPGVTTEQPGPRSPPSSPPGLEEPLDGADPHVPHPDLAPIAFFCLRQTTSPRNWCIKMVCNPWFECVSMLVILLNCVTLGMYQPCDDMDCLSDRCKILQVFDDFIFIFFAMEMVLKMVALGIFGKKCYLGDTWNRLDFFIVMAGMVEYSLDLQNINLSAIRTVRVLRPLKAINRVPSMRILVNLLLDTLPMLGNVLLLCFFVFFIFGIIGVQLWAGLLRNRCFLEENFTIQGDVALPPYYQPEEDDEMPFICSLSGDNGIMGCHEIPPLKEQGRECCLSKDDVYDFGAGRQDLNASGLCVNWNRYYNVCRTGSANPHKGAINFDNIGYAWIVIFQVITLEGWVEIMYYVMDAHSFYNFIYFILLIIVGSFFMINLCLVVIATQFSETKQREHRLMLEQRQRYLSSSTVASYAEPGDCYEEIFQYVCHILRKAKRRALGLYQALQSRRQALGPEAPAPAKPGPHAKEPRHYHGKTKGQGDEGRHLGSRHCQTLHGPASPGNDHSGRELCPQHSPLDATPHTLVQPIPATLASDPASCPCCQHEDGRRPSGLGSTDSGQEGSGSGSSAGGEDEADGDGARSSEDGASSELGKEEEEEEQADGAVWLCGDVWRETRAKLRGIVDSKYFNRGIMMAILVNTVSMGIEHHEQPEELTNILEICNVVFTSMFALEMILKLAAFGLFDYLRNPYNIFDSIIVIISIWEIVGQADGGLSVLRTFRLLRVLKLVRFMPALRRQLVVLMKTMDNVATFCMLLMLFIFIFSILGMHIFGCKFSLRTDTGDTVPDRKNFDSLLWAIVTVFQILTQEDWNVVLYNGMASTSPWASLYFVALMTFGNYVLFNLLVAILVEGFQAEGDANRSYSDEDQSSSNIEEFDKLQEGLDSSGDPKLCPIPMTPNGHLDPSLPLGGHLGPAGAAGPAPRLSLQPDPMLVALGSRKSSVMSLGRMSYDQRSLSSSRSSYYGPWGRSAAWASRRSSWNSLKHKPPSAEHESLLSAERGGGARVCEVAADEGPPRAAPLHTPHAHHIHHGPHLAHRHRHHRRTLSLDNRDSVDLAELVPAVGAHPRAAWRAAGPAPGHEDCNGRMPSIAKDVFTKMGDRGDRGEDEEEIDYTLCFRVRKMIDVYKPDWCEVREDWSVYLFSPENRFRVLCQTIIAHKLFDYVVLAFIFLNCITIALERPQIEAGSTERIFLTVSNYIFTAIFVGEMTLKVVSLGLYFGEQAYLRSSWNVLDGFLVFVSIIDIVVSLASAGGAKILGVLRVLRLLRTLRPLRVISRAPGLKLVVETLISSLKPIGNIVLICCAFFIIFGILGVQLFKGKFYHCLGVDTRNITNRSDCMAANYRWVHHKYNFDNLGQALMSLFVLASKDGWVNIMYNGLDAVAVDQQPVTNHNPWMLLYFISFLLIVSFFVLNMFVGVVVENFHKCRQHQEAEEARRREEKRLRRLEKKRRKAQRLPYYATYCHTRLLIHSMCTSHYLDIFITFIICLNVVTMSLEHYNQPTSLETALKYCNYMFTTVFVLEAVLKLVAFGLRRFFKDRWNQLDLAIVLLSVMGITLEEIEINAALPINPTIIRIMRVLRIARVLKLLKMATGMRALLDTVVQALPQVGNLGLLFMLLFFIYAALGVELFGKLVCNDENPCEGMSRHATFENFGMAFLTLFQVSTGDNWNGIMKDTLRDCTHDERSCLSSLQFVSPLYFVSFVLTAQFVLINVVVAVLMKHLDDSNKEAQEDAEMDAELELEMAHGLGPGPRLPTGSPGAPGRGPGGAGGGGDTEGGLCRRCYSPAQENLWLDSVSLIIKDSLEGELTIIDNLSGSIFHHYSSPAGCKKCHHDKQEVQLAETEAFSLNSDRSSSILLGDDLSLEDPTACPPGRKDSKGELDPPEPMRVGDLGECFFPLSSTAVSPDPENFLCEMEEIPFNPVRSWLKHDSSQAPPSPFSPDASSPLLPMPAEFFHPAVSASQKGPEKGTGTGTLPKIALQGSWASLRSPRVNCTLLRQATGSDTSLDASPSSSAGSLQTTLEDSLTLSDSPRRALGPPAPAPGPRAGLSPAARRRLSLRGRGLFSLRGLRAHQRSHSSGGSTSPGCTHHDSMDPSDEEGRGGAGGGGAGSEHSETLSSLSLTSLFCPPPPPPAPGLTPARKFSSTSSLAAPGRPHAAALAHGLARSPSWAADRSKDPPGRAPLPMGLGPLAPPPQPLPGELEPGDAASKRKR

| IC50 | Compound | current change, negative = inhibition |
| --- | --- | --- |
|  | CC(C)(C)Cc1nnc(NC(=O)COc2ccc(Cl)cc2Cl)o1 | inactive |
|  | Cc1ccc(-c2nnc(NC(=O)COc3ccc(F)cc3Cl)o2)cc1C | inactive |
| 0.275 µM | CC(C)(C)CCN1C[C@@H]2C(CNC(=O)c3cc(Cl)cc(Cl)c3)[C@@H]2C1 (some centres undefined) |  |
| 11 µM | O=C(COc1ccc(F)cc1Cl)Nc1nnc(-c2ccc(F)c(F)c2)o1 |  |
